Experimental data: ChEMBL document CHEMBL4834405, “Structure-Based Design of High-Affinity Macrocyclic FKBP51 Inhibitors” (J Med Chem, 2021)

Columns and labels:
[1] = biological target: T1, Peptidyl-prolyl cis-trans isomerase FKBP5 (Homo sapiens, UniProt Q13451); experiment: (§1) Displacement of fluorescent tracer 5-(3-(4-((1S,5S,6S)-10-(3,5-dichlorophenylsulfonyl)-2-oxo-3-(pyridin-3-ylmethyl)-3,10-diazabicyclo[4.3.1]decan-5-yl)-1H-1,2,3-triazol-1-yl)propylcarbamoyl)-2-(6-(dimethylamino)-3-(dimethyliminio)-3H-xanthen-9-yl)benzoate from recombinant full length C-terminal FLAG-tagged FKBP51 (unknown origin) expressed in Escherichia coli BL21 (DE3) cells incubated for 30 mins by fluorescence polarisation competition binding assay
T1 sequence (Q13451 whole entry): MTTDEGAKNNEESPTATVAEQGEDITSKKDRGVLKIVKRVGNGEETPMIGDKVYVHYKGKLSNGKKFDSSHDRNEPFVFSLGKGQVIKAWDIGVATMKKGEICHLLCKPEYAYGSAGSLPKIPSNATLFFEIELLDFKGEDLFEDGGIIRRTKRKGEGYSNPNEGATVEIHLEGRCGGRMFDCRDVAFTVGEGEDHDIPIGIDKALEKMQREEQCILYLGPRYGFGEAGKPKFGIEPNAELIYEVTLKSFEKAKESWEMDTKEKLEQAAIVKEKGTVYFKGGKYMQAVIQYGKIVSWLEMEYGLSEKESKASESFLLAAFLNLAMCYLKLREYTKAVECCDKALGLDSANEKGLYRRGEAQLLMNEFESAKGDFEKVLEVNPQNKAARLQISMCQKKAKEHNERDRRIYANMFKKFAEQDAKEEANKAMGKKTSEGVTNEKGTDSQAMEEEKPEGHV

[2] = biological target: T2, Peptidyl-prolyl cis-trans isomerase FKBP4 (Homo sapiens, UniProt Q02790); experiment: as §1, with “FKBP52” for “FKBP51”
T2 sequence (Q02790 whole entry): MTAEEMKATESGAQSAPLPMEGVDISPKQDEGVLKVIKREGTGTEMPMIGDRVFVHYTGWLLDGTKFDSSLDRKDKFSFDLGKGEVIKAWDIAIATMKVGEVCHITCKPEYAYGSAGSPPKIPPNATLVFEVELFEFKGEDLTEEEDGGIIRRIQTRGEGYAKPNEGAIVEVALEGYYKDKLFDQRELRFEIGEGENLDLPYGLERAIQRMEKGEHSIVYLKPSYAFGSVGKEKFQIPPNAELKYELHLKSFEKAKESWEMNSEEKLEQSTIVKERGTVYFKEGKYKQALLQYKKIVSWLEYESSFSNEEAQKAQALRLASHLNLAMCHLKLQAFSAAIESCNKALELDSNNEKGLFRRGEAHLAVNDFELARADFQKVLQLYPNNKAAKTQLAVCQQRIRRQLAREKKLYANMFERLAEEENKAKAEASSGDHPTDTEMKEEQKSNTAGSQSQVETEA
Method in brief: (§2)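 Competitive FP in 150 mM NaCl, 20 mM HEPES pH 8.0, 0.002% Triton X-100. Ligand 1:1 serially diluted in DMSO and premixed with fluorescent tracer, tracer working solution 11.9 nM (FKBP12.6, 51FK1, 52FK1) or 5.95 nM (FKBP12) before final 10-fold dilution into protein. 30 min at room temperature, read at ex/em 535/590 nm. Weighted SD from at least two independent runs.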

[3] = (§3) Selectivity ratio of Kd for displacement of fluorescent tracer 5-(3-(4-((1S,5S,6S)-10-(3,5-dichlorophenylsulfonyl)-2-oxo-3-(pyridin-3-ylmethyl)-3,10-diazabicyclo[4.3.1]decan-5-yl)-1H-1,2,3-triazol-1-yl)propylcarbamoyl)-2-(6-(dimethylamino)-3-(dimethyliminio)-3H-xanthen-9-yl)benzoate from recombinant full length C-terminal FLAG-tagged FKBP52 (unknown origin) to Kd for displacement of fluorescent tracer 5-(3-(4-((1S,5S,6S)-10-(3,5-dichlorophenylsulfonyl)-2-oxo-3-(pyridin-3-ylmethyl)-3,10-diazabicyclo[4.3.1]decan-5-yl)-1H-1,2,3-triazol-1-yl)propylcarbamoyl)-2-(6-(dimethylamino)-3-(dimethyliminio)-3H-xanthen-9-yl)benzoate from recombinant full length C-terminal FLAG-tagged FKBP51 (unknown origin)
[4] = biological target: Peptidyl-prolyl cis-trans isomerase FKBP1A (Homo sapiens, UniProt P62942); experiment: as §1, with “FKBP12” for “FKBP51”, “([…])” for “(DE3)”; method in brief: as §2
[5] = as §3, with “FJBP12” for “FKBP52 (unknown origin)”
[6] = biological target: Peptidyl-prolyl cis-trans isomerase FKBP1B (Homo sapiens, UniProt P68106); experiment: as §1, with “FKBP12.6” for “FKBP51”, “competition” for “competition binding”; method in brief: as §2
[7] = as §3, with “FKBP12.6” for “FKBP52”

Sequence of Peptidyl-prolyl cis-trans isomerase FKBP1A (P62942 whole entry): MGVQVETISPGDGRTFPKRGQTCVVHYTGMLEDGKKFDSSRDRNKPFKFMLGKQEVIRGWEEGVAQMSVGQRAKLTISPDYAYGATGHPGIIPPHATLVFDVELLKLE
Sequence of Peptidyl-prolyl cis-trans isomerase FKBP1B (P68106 whole entry): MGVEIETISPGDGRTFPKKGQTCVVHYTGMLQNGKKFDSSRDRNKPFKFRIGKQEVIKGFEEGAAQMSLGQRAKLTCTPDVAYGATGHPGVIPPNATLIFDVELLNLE

Structure (SMILES)	Kd [1]	Kd [2]	Selectivity ratio [3]	Kd [4]	Selectivity ratio [5]	Kd [6]	Selectivity ratio [7]
COc1ccc(CC[C@H]2OC(=O)[C@@H]3CCCCN3C(=O)[C@@H](C3CCCCC3)c3cc(OC)c(OC)c(c3)OCCCOc3cccc2c3)cc1OC	70 nM	13200 nM	> 188	295 nM	4.2	94 nM	1.3
COc1ccc(CC[C@H]2OC(=O)[C@@H]3CCCCN3C(=O)[C@@H](C3CCCCC3)c3cc(OC)c(c(OC)c3)OCCOC/C=C/COc3cccc2c3)cc1OC		> 10000 nM		1010 nM		715 nM	
COc1ccc(CC[C@H]2OC(=O)[C@@H]3CCCCN3C(=O)[C@@H](C3CCCCC3)c3cc(OC)c(c(OC)c3)OCCOCCCCOc3cccc2c3)cc1OC	138 nM	> 10000 nM	> 72	1110 nM	8	429 nM	3.1
COc1ccc(CC[C@H]2OC(=O)[C@@H]3CCCCN3C(=O)[C@@H](C3CCCCC3)c3cc(OC)c(OC)c(c3)OCCCCOc3cccc2c3)cc1OC	29 nM	4460 nM	154	113 nM	3.8	62 nM	2.1
COc1ccc(CC[C@H]2OC(=O)[C@@H]3CCCCN3C(=O)[C@@H](C3CCCCC3)c3cc(OC)c(c(OC)c3)OCCCOC/C=C/COc3cccc2c3)cc1OC	84 nM	> 10000 nM	> 119	595 nM	7	335 nM	3.9
COc1ccc(CC[C@H]2OC(=O)[C@@H]3CCCCN3C(=O)[C@@H](C3CCCCC3)c3cc(OC)c(OC)c(c3)OCC/C=C/COc3cccc2c3)cc1OC	113 nM	> 10000 nM	> 89	588 nM	5.2	709 nM	6.3
COc1ccc(CC[C@H]2OC(=O)[C@@H]3CCCCN3C(=O)[C@@H](C3CCCCC3)c3cc(OC)c(c(OC)c3)OCC/C=C\COc3cccc2c3)cc1OC	88 nM	> 10000 nM	> 114	526 nM	6	495 nM	5.6
COc1ccc(CC[C@H]2OC(=O)[C@@H]3CCCCN3C(=O)[C@@H](C3CCCCC3)c3cc(OC)c(c(OC)c3)OCCCCCOc3cccc2c3)cc1OC	119 nM	> 10000 nM	> 84	1490 nM	12.5	849 nM	7.1
COc1ccc(CC[C@H]2OC(=O)[C@@H]3CCCCN3C(=O)[C@@H](C3CCCCC3)c3cc(OC)c(OC)c(c3)OCCOC/C=C\COc3cccc2c3)cc1OC	137 nM	> 10000 nM	> 73	345 nM	2.5	301 nM	2.2
COc1ccc(CC[C@H]2OC(=O)[C@@H]3CCCCN3C(=O)[C@@H](C3CCCCC3)c3cc(OC)c(OC)c(c3)OCCOC/C=C/COc3cccc2c3)cc1OC	62 nM	> 10000 nM	> 161	192 nM	3.1	105 nM	1.7
COc1ccc(CC[C@H]2OC(=O)[C@@H]3CCCCN3C(=O)[C@@H](C3CCCCC3)c3cc(OC)c(OC)c(c3)OCCCOC/C=C\COc3cccc2c3)cc1OC	144 nM	> 10000 nM	> 69	494 nM	3.4	352 nM	2.3
COc1ccc(CC[C@H]2OC(=O)[C@@H]3CCCCN3C(=O)[C@@H](C3CCCCC3)c3cc(OC)c(c(OC)c3)OCCOC/C=C\COc3cccc2c3)cc1OC		> 10000 nM		798 nM		344 nM	
COc1cccc([C@@H](CCc2ccc(OC)c(OC)c2)OC(=O)[C@@H]2CCCCN2C(=O)[C@H](c2cc(OC)c(OC)c(OC)c2)C2CCCCC2)c1	83 nM	> 10000 nM		263 nM		203 nM	
